Test results: ChEMBL document CHEMBL3763042, “Synthesis, biological evaluation and molecular modeling of a novel series of 7-azaindole based tri-heterocyclic compounds as potent CDK2/Cyclin E inhibitors” (Eur J Med Chem, 2016)

Assays:
[1] = Cytotoxicity against human G361 cells assessed as cell viability after 72 hrs by fluorescence microplate reader method; assay type: functional, cell-based; conditions: G-361, 72 h
Summary of the method: (§1)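 Cells were exposed to three-fold compound dilutions in triplicate for 72 h. Viability was read after adding Calcein AM, as live-cell fluorescence at 485/538 nm (excitation/emission).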

K562 [2] = assay: Cytotoxicity against human K562 cells assessed as cell viability after 72 hrs by fluorescence microplate reader method; assay type: functional, cell-based; conditions: K562, 72 h; summary of the method: as §1
[3] = Cytotoxicity against human G361 cells assessed as cell viability at 50 uM after 72 hrs by fluorescence microplate reader method; assay type: functional; conditions: G-361, 72 h, read-out: Activity
K562 [4] = assay: Cytotoxicity against human K562 cells assessed as cell viability at 50 uM after 72 hrs by fluorescence microplate reader method; assay type: functional; conditions: K562, 72 h, read-out: Activity
MCF7 [5] = assay: Cytotoxicity against human MCF7 cells assessed as cell viability at 50 uM after 72 hrs by fluorescence microplate reader method; assay type: functional; conditions: MCF7, 72 h, read-out: Activity
G-361 = assay: Induction of apoptosis in human G361 cells assessed as activation of caspases-3/7 at 50 uM using Ac-DEVD-AMC as substrate after 6 hrs by fluorescence microplate reader method relative to control; assay type: functional
Summary of the method: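 G361 cells were seeded at 20,000 cells/well overnight, then treated with compound for 24 h. A 3x caspase-3/7 buffer (HEPES pH 7.4, NaCl, KCl, MgCl2, EGTA, Nonidet P40, CHAPS, sucrose, DTT, PMSF) containing Ac-DEVD-AMC substrate was added, and plates were incubated at 37 °C. Fluorescence at 346/442 nm was read after 6 h and expressed relative to untreated control.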

MCF7 [6] = assay: Cytotoxicity against human MCF7 cells assessed as cell viability after 72 hrs by fluorescence microplate reader method; assay type: functional, cell-based; conditions: MCF7, 72 h; summary of the method: as §1
[7] = biological target: Cyclin-dependent kinase 2/cyclin E1 (Homo sapiens, UniProt P24941); assay: Inhibition of CDK2/Cyclin E (unknown origin) expressed in baculoviral infected insect Sf9 cells using histone H1 as substrate in presence of [gamma-33P]ATP

Row | SMILES | IC50 [1] [µM] | IC50 (K562 [2]) [µM] | viability at 50 µM [3] [%] | viability at 50 µM (K562 [4]) [%] | viability at 50 µM (MCF7 [5]) [%] | fold change (FC) (G-361) | IC50 (MCF7 [6]) [µM] | IC50 ([7]; read-out: IC50) [µM] | IC50 ([7]; read-out: pIC50 (converted)) [µM]
1 | O=C(CCn1cc(-c2c[nH]c3ncccc23)nn1)c1c[nH]c2ncccc12 | > 50 | 44.3 | 61.3 | 65 | 63.5 | 4.5 | 64.7 | 17.8 | 20
2 | O=C(CCn1nncc1-c1c[nH]c2ncccc12)c1c[nH]c2ncccc12 | > 50 | > 25 | 78.7 | 73.8 | 77.5 | 3.3 | > 25 | 13.4 | 12.6
3 | O=S(=O)(c1ccccc1)n1cc(Cn2cc(-c3c[nH]c4ncccc34)nn2)c2cccnc21 | > 50 | > 25 | 86.1 | 73.3 | 78.7 | 7.5 | > 25 | 25.8 | 25.1
4 | O=C(Cn1nncc1-c1c[nH]c2ncccc12)c1c[nH]c2ncccc12 | > 50 | > 25 | 63 | 76.6 | 75.2 | 2.9 | > 25 | 1.1 | 1
5 | O=S(=O)(c1ccccc1)n1c(-c2cn(CCc3c[nH]c4ncccc34)nn2)cc2cccnc21 | > 50 | > 25 | 71.1 | 82.7 | 76.2 | 2.1 | > 25 | > 25 | 25.1
6 | O=C(Cn1cc(-c2cc3cccnc3[nH]2)nn1)c1c[nH]c2ncccc12 | > 50 | > 25 | 82 | 91.4 | 84.9 | 1.7 | > 25 | 9.2 | 10
7 | O=C(Cn1cc(-c2c[nH]c3ncccc23)nn1)c1c[nH]c2ncccc12 | > 50 | > 25 | 84.1 | 88 | 83.5 | 2.2 | > 25 | 29.3 | 31.6
8 | c1cnc2[nH]cc(CCCn3nncc3-c3c[nH]c4ncccc34)c2c1 | 33.4 | > 25 | 26.5 | 63.4 | 59.9 | 4.2 | > 25 | 2.7 | 2.51
9 | c1cnc2[nH]cc(CCn3cc(-c4c[nH]c5ncccc45)nn3)c2c1 | 44.2 | 39.5 | 53 | 58.6 | 71.4 | 1.2 | 87.1 | 7.2 | 7.94
10 | c1cnc2[nH]cc(CCCn3cc(-c4c[nH]c5ncccc45)nn3)c2c1 | 36.9 | 66.6 | 70 | 72.1 | 52 | 3.9 | 60.7 | 6.1 | 6.31
11 | O=C(Cn1nncc1-c1cc2cccnc2[nH]1)c1c[nH]c2ncccc12 | > 50 | > 25 | 96.3 | 91.1 | 98 | 2.2 | > 25 | 3 | 3.16
12 | O=C(CCn1cc(-c2cc3cccnc3[nH]2)nn1)c1c[nH]c2ncccc12 | > 50 | > 25 | 62.4 | 75.8 | 41.2 | 1.2 | > 25 | 3.6 | 3.98
13 | c1cnc2[nH]c(Cn3cc(-c4cc5cccnc5[nH]4)nn3)cc2c1 | > 50 | > 25 | 90.6 | 97.6 | 74.8 | 1.9 | > 25 | 1.9 | 2
14 | O=C(Cn1cc(-c2ccccc2)nn1)c1c[nH]c2ncccc12 | > 50 | > 25 | 86.8 | 95.9 | 82.8 | 1.5 | > 25 | > 50 | 100
15 | c1cnc2[nH]c(Cn3cc(-c4c[nH]c5ncccc45)nn3)cc2c1 | > 50 | > 50 | 88.6 | 81.9 | 84.5 | 2.1 | 47.4 | 18.4 | 20
16 | O=S(=O)(c1ccccc1)n1cc(Cn2cc(-c3cc4cccnc4[nH]3)nn2)c2cccnc21 | > 50 | > 25 | 76.4 | 90.2 | 72.6 | 1.6 | > 25 | > 25 | 25.1
17 | c1ccc(-c2cn(CCc3c[nH]c4ncccc34)nn2)cc1 | 33.6 | > 50 | 43.3 | 65.7 | 65.6 | 3.1 | > 50 | > 50 | 100
18 | c1cnc2[nH]c(-c3cn(CCc4c[nH]c5ncccc45)nn3)cc2c1 | > 50 | > 50 | 59.1 | 67.2 | 63.2 | 4.5 | 58.5 | 30 | 31.6
19 | c1cnc2[nH]cc(CCn3nncc3-c3c[nH]c4ncccc34)c2c1 | > 50 | > 25 | 65.7 | 59.2 | 58 | 1.9 | > 25 | 9.1 | 10
20 | c1cnc2[nH]c(-c3cnnn3CCc3c[nH]c4ncccc34)cc2c1 | > 50 | > 25 | 69.5 | 70 | 74.4 | 2 | > 25 | 27.6 | 25.1
21 | O=S(=O)(c1ccccc1)n1c(-c2cn(CCCc3c[nH]c4ncccc34)nn2)cc2cccnc21 | > 50 | > 25 | 86.8 | 89.2 | 84.1 | 1.8 | > 25 | 18 | 20
22 | CC[C@H](CO)Nc1nc(NCc2ccccc2)c2ncn(C(C)C)c2n1 [SELICICLIB] | 20.8 | 30.9 | – | – | – | – | 27.2 | – | –
23 | O=C(CCn1nncc1-c1cc2cccnc2[nH]1)c1c[nH]c2ncccc12 | > 50 | > 25 | 62.7 | – | – | – | > 25 | 36.1 | 31.6
24 | Cc1ccc(NC(=O)c2ccc(CN3CCN(C)CC3)cc2)cc1Nc1nccc(-c2cccnc2)n1 [IMATINIB] | – | 0.73 | – | – | – | – | > 10 | – | –
